SUMO1-SIM PPI: modulators of human SUMO1-mediated protein-protein interactions | P63165 | SUMO1 binding to a labelled peptide, TR-FRET, 1 h | inhibition, % at 20 µM | hit rate 0.33% among 360,000 | AID 602429; in the data active means inhibition above about 37%
HKDC1 inh: blocks human hexokinase HKDC1 activity. recombinant HKDC1, G6PDH/diaphorase resazurin coupled fluorescence. Q2TB90. inhibition, % at 20 µM. hit rate 0.16% among 340,000;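 active means inhibition above about 35% when tested at 20 µM, limit read from the data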;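 further: plate controls were DMSO wells with enzyme for no effect and DMSO wells lacking enzyme for full effect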
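Test system: Recombinant HKDC1 (HK5) hexokinase enzyme, produced in-house | Input: HKDC1 at 5 µg/mL | Buffer or medium: Tris pH 8.0 buffer with MgCl2, Tween-20, BSA, BME | Schedule: 90 min reaction incubation at room temperature, dark | Technique: Resazurin-to-resorufin fluorescence via G6PDH and diaphorase coupling, 525/613 nm | Controls: DMSO wells with and without enzyme mix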
LMPTP block: LMPTP (human) inhibition. recombinant LMPTP-A, OMFP fluorogenic substrate, fluorescence intensity. inhibition, % at 20 µM. hit rate 0.22% among 360,000. AID 651560;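 active means compounds that cut the enzyme signal by at least half of the control window in the single-dose screen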;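 further: plate controls were DMSO wells with enzyme plus substrate for no effect and substrate without enzyme for full effect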
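material = LMPTP-A | quantity = 0.625 nM enzyme | reagent = OMFP substrate, 400 µM final | buffer or medium = Bis-Tris pH 6.0, DTT, detergent | detection = endpoint fluorescence intensity from OMFP dephosphorylation | dosing = single 20 µM dose | read-out basis = % inhibition relative to no-enzyme and uninhibited control wells | control set = no-enzyme and uninhibited controls | timing = 50 min at room temperature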
STEP block: STEP (human) phosphatase inhibition; P54829; recombinant STEP, OMFP fluorogenic substrate, fluorescence; inhibition, % at 20 µM; hit rate 0.25% among 360,000;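 active means inhibition at 20 µM, scaled per plate between control wells, above about 37%, limit read from the data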;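 further: 0% = DMSO with enzyme and substrate and 100% = substrate only without enzyme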
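Assay system: isolated STEP enzyme. Buffer or medium: pH 6.0 Bis-Tris with DTT and Tween 20. Also added: fluorogenic phosphatase substrate OMFP at 25 µM final. Dosing: 20 µM, 1% DMSO. Timing: 20 min reaction, room temperature, in the dark. Measured by: fluorescence intensity, excitation 480 nm, emission 540 nm. Evaluation: normalized % inhibition.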
Scp-1 inhibitor: blocks human Scp-1 phosphatase activity; inhibition, % at 20 µM; Recombinant Scp1, phosphopeptide, malachite green phosphate absorbance; hit rate 0.88% among 340,000;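 active means inhibition above about 50% at 20 µM, limit read from the data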;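 further: plate controls were DMSO wells with enzyme for no effect and wells lacking enzyme for full effect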
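Times: enzyme reaction 45 min at room temperature, colour 5 min, stabilisation 30 min. Material: SCP-1 catalytic fragment, aa 76-261. Medium: Acidic Tris acetate buffer with magnesium and detergent. Signal: colorimetric free-phosphate detection, absorbance 630 nm. Read-out basis: % inhibition of SCP-1 phosphate liberation. Reagent: Phosphorylated 17-residue peptide substrate.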
DNMT1 block: blocks human DNA methyltransferase DNMT1; P26358; DNMT1 molecular beacon, Hinp1I cleavage, fluorescence; inhibition (reported as % activation of signal), % at 10 µM; hit rate 0.83% among 360,000; AID 588458; in the data active means inhibition above about 50%
Target sequence (P26358 504-1616 limits assumed): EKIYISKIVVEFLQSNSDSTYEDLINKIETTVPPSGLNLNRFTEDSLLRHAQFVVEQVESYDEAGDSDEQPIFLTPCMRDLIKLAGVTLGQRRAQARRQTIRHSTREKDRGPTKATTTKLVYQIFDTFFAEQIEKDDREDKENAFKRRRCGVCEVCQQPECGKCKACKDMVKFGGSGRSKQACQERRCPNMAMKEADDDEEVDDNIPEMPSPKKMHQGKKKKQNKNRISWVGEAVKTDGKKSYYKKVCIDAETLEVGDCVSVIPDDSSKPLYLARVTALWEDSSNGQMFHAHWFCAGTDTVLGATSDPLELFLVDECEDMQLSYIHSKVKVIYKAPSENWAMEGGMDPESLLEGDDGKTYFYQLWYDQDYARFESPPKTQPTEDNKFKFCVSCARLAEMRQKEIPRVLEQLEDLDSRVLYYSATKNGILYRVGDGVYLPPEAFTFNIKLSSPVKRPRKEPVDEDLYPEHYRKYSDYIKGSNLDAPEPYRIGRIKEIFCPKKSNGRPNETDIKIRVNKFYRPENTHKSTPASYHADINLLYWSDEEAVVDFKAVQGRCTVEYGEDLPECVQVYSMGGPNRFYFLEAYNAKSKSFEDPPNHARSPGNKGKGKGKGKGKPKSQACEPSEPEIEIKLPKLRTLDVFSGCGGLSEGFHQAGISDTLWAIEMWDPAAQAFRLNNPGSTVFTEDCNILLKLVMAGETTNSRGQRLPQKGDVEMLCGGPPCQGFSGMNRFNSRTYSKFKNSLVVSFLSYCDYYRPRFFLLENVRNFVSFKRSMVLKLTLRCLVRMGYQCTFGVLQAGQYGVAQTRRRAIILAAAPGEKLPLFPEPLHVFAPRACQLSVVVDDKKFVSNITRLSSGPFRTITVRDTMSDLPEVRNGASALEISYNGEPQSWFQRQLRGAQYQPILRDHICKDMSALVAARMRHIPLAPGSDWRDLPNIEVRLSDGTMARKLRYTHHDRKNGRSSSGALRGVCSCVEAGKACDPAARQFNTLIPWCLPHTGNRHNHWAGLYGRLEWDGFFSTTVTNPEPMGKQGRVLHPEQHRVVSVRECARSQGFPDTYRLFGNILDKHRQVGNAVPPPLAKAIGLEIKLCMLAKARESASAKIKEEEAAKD
Scp-1 conf: confirmation of human Scp-1 phosphatase inhibitors; hit rate 61% among 2,500; inhibition, % at 20 µM; recombinant SCP-1 catalytic domain, phosphate release, malachite green absorbance; shares compounds with Scp-1 inhibitor;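 further: plate controls were DMSO with enzyme for no effect and buffer wells lacking enzyme for full effect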
MG interference: interferes with malachite green readout, flagging false Scp-1 hits; apparent inhibition (interference), % at 20 µM; 2,500 tested, under 10 active; Colorimetric interference counterscreen, malachite green absorbance 630 nm; shares compounds with Scp-1 inhibitor; AID 540313;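 further: compounds added after enzyme reaction finished so only phosphate colour detection is probed; plate controls were DMSO wells with completed Scp-1 reaction for no effect and substrate wells lacking enzyme for full effect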
Scp1 DSF: validation of human Scp-1 inhibitors by thermal shift binding; shares compounds with Scp-1 inhibitor; Recombinant SCP1, Sypro Orange thermal shift Tm; thermal shift relative to vanadate control, % at 40 µM; hit rate 25% among 1,500;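 active means substances whose mean melting-temperature shift, as a percentage of the reference inhibitor's shift, reaches about 5.3%, limit read from the data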;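 further: 0% = Tm of DMSO wells and 100% = Tm with sodium orthovanadate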
Starred values were filed as active, the others as inactive. The list is not random: actives were taken first. Their share in the collection is about 1.8%.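 How the source made its calls, unless noted: active means inhibition of at least 30% at 20 µM; inactive means the rest.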

What do the screens show for `COCCn1c(=O)[nH]c2cc(C(=O)N3CCN(c4cccc(C)c4C)CC3)ccc2c1=O`?
SUMO1-SIM PPI: 3; HKDC1 inh: -4; LMPTP block: 0; STEP block: -1; Scp-1 inhibitor: -8; DNMT1 block: 4

Results for CC1CCCC(C)N1C(=O)COC(=O)/C=C/c1ccc(Br)o1 (centres undefined) ?
SUMO1-SIM PPI: 10; HKDC1 inh: 8; LMPTP block: 5; STEP block: 6; Scp-1 inhibitor: 92*; DNMT1 block: 25; Scp-1 conf: 58*; MG interference: -13; Scp1 DSF: -6

Results for COCCCN1C(=O)C(CC(=O)NCCCCc2ccccc2)CC(C(=O)N(C(C)C)C(C)C)=C1C (centres undefined) ?
SUMO1-SIM PPI: -2; LMPTP block: -2; STEP block: -1; DNMT1 block: -2

How did CC(=O)c1ccccc1C(=O)N1CCCC(N2CCN(Cc3ccc4c(c3)OCO4)CC2)C1 (centres undefined) do in these assays?
SUMO1-SIM PPI: -3; HKDC1 inh: -3; LMPTP block: 2; STEP block: -1; Scp-1 inhibitor: 65*; DNMT1 block: 4; Scp-1 conf: -10; MG interference: -13

What do the screens show for `O=C(Nc1c(-c2ccccc2)[nH][nH]c1=O)c1ccc(Br)cc1`?
SUMO1-SIM PPI: 6; LMPTP block: 2; STEP block: 2; DNMT1 block: -15

How did Cn1ccsc1=NC(=O)c1ccc(=O)[nH]c1 do in these assays?
SUMO1-SIM PPI: 2; HKDC1 inh: -7; LMPTP block: 0; STEP block: -1; Scp-1 inhibitor: 94*; DNMT1 block: 2; Scp-1 conf: -19; MG interference: -16

What do the screens show for `O=S(=O)(NCc1nnnn1-c1ccc(F)cc1)c1ccc(F)cc1`?
SUMO1-SIM PPI: 4; LMPTP block: 0; STEP block: 0; DNMT1 block: 4

Results for Cc1ccc2c(=O)c(C(=O)c3ccc(F)cc3)cn(CC(=O)NCc3ccco3)c2n1 ?
SUMO1-SIM PPI: 6; HKDC1 inh: -5; LMPTP block: 1; STEP block: 6; Scp-1 inhibitor: 61*; DNMT1 block: 15; Scp-1 conf: 52*; MG interference: -15; Scp1 DSF: -2

How did CC(=O)NC1=NC(=O)/C(=C/c2cc(C)n(-c3cccc(C(=O)O)c3)c2C)S1 do in these assays?
SUMO1-SIM PPI: 23; HKDC1 inh: 10; LMPTP block: 16; STEP block: 34; Scp-1 inhibitor: 72*; DNMT1 block: 93*; Scp-1 conf: 53*; MG interference: -21; Scp1 DSF: 5.3*

Results for O=C(COC(=O)Cc1cccc(C(F)(F)F)c1)NCc1ccco1 ?
SUMO1-SIM PPI: 11; HKDC1 inh: 7; LMPTP block: 1; STEP block: 8; Scp-1 inhibitor: 77*; DNMT1 block: 92*; Scp-1 conf: 68*; MG interference: -8; Scp1 DSF: 0

What do the screens show for `O=S(=O)(Nc1ccc(Br)cc1)c1cccc(NC(=S)NCCN2CCOCC2)c1`?
SUMO1-SIM PPI: 0; HKDC1 inh: -2; LMPTP block: -1; STEP block: 15; Scp-1 inhibitor: -9; DNMT1 block: -1

How did O=C(CN(C(=O)CCC(=O)Nc1ccccn1)c1ccc(F)cc1)NCc1ccc(F)cc1 do in these assays?
SUMO1-SIM PPI: -2; HKDC1 inh: 2; LMPTP block: 0; STEP block: -1; Scp-1 inhibitor: 2; DNMT1 block: 2

What do the screens show for `O=C(O)CCN1C(=O)/C(=C\c2ccncc2)SC1=S`?
SUMO1-SIM PPI: -26; HKDC1 inh: -10; LMPTP block: 1; STEP block: 0; Scp-1 inhibitor: -6; DNMT1 block: 0

What do the screens show for `COc1ccc(-c2ccc(/C=N/NC(=O)c3cccnc3)o2)c([N+](=O)[O-])c1`?
SUMO1-SIM PPI: -14; HKDC1 inh: 28; LMPTP block: 53*; STEP block: 32; Scp-1 inhibitor: 96*; DNMT1 block: -1; Scp-1 conf: 82*; MG interference: -12; Scp1 DSF: 4

How did COc1ccc(-c2cc(-c3ccccc3)c(C#N)c(S(C)=O)n2)cc1 (centres undefined) do in these assays?
SUMO1-SIM PPI: 19; HKDC1 inh: 1; LMPTP block: 0; STEP block: -1; Scp-1 inhibitor: -6; DNMT1 block: 5

What do the screens show for `NC(=O)c1cc(S(=O)(=O)NCc2ccc(Br)cc2)cs1`?
SUMO1-SIM PPI: 0; HKDC1 inh: -1; LMPTP block: -1; STEP block: -1; Scp-1 inhibitor: -6; DNMT1 block: 1; Scp-1 conf: -13; MG interference: -16

What do the screens show for `CCn1c(SCC(=O)Nc2ccccc2)nc2c(c1=O)SCC2`?
SUMO1-SIM PPI: -2; LMPTP block: -3; STEP block: 8; DNMT1 block: -3

What do the screens show for `Cc1ccc(C(O)c2ncc(-c3ccc(C(F)(F)F)cc3)[nH]2)cc1F` (centres undefined)?
SUMO1-SIM PPI: 5; LMPTP block: 3; STEP block: 0; DNMT1 block: -3

Results for O=C(CCCCn1c(=S)[nH]c2ccsc2c1=O)NCc1ccc2c(c1)OCO2 ?
SUMO1-SIM PPI: 15; HKDC1 inh: 10; LMPTP block: 17; STEP block: 12; Scp-1 inhibitor: 59*; DNMT1 block: -2; Scp-1 conf: -18; MG interference: -25

What do the screens show for `COc1ccccc1NC(=O)/C(N=Nc1ccc(C)c(S(=O)(=O)Nc2ccccc2Cl)c1)=C(\C)O`?
SUMO1-SIM PPI: 2; HKDC1 inh: 2; LMPTP block: 1; STEP block: 0; Scp-1 inhibitor: 50*; DNMT1 block: -6; Scp-1 conf: -25; MG interference: -28

How did COc1ccc2c3c([nH]c2c1)C(C)N(C(C)=O)CC3 (centres undefined) do in these assays?
SUMO1-SIM PPI: 0; HKDC1 inh: -5; LMPTP block: 1; STEP block: -2; Scp-1 inhibitor: -11; DNMT1 block: 0
